Results from different studies.
Protocols differ between the studies behind these lines.
Target: Mitogen-activated protein kinase kinase kinase kinase 1 (MAP4K1, Homo sapiens, UniProt Q92918)

Compound	assay	setting	remaining binding
O=C(c1ccc(Nc2nccc(-c3cc4ccccc4s3)n2)cc1)N1CCC(N2CCCC2)CC1	binding, competition with immobilised ligand	1 µM	84%
COc1cnc(Nc2cccc(S(N)(=O)=O)c2)nc1N1CCN(c2ccccc2)CC1	binding, competition with immobilised ligand	1 µM	88%
c1cnn2ncc(-c3ccnc(N4CCC45COC5)n3)c2c1	binding	1 µM	100%
CNC(=O)Nc1ccc2c(c1)[C@@]1(CC2)OC(=O)N(CC(=O)N(Cc2ccc(F)cc2)[C@@H](C)C(F)(F)F)C1=O	cell-free assay, competition with immobilised ligand	1 µM	90%
C[C@@H]1CCN(c2nccc(-c3cnn4ncccc34)n2)C1	binding	1 µM	100%
CCN1CCN(Cc2ccc(C(=O)Nc3ccc(C)c(Oc4ccc5c(c4)CC(=O)N5)c3)cc2C(F)(F)F)CC1	binding, competition with immobilised ligand	1 µM	90%
N[C@H]1CCN(c2nccc(-c3cnn4ncccc34)n2)C1	binding	1 µM	100%
COCCOc1nc(-c2ccc(Cl)nc2)nc2c1CN(C(=O)c1ncn3ccccc13)CC2	cell-free assay, competition with immobilised ligand	0.1 µM	92%
O=C(c1ccc(Nc2ncc(Cl)c(-c3cc4ccccc4s3)n2)cc1)N1CCC(N2CCCC2)CC1	binding, competition with immobilised ligand	1 µM	26%
CNC(=O)[C@@H]1CC[C@@H](n2c(-c3ccc4cnccc4c3)nc3ccc(C(=O)NCc4cccc(C(N)=O)c4)cc32)C1	binding, competition with immobilised ligand	1 µM	82%
CN(C)C(=O)Cn1cc(-c2nc([C@@](C)(c3ccc(-c4cnc(N)nc4)cc3)C3CC3)no2)cn1	cell-free assay, competition with immobilised ligand	1 µM	100%
Cc1cnn2ncc(-c3ccnc(N(C)C)n3)c2c1	binding	1 µM	99%
Cc1c(NC(=O)c2cc(C(N)=O)nc3cc(F)ccc23)c(C(F)(F)F)nn1Cc1ccc(C#N)cc1	cell-free assay, competition with immobilised ligand	1 µM	100%
COc1ncc2cc3ccccc3nc2c1C#N	cell-free assay, competition with immobilised ligand	5 µM	89%
Cc1cnc(Nc2ccc(C(=O)N3CCC(N4CCCC4)CC3)cc2)nc1-c1cc2ccccc2s1	binding, competition with immobilised ligand	1 µM	22%
C=CC(=O)N1CCC(C(=O)NCC(=O)N2CCN(c3nc(-c4cnc(N)nc4C(F)F)nc(N4CCOCC4)n3)CC2)CC1	binding, competition with immobilised ligand	1 µM	100%
CN(C)c1ncc(F)c(-c2cnn3ncccc23)n1	binding	1 µM	100%
CN(C(=O)c1ccccc1)c1cc(N(C)c2ccc3c(c2)CCc2ccc(C(=O)NCCN4CCOCC4)cc2C3=O)ccc1F	cell-free assay, competition with immobilised ligand	1 µM	99%
CN(C)c1nccc(-c2cnc3ncccn23)n1	binding	1 µM	100%
O=C(Nc1c[nH]nc1C(=O)NC1CCNCC1)c1cc(F)cc(F)c1	binding, competition with immobilised ligand	1 µM	100%
CS(=O)(=O)c1cc(C2(NC(=O)c3cncc4c3cnn4-c3ccc(F)cc3)CC2)ccn1	cell-free assay, competition with immobilised ligand	1 µM	89%
CN(C)c1nccc(-c2cnn3ncccc23)n1	binding	1 µM	100%
